Measurements from different studies.
Protocols differ between the studies behind these lines. Values after ≈ are worked out from the molar mass of the structure shown.

SMILES | test | system | setting | quantity | value
COc1cc(C2C3=C(COC3=O)N(CCO)c3cc4c(cc32)CCC4)cc(OC)c1OC (centres unmarked) | general toxicity | female C57BL/6 mouse | intraperitoneal, single dose | MTD | ≥ 400 mg/kg
CC=CCC(C)C1OC(=O)C(C(C)C)N(C)C(=O)C(CC(C)C)N(C)C(=O)C(CC(C)C)N(C)C(=O)C(C)NC(=O)C(C)NC(=O)C(CC(C)C)N(C)C(=O)C(C(C)C)NC(=O)C(CC(C)C)N(C)C(=O)CN(C)C(=O)C(CC)NC(=O)C1NC (centres unmarked) |  | aqueous buffer | 18 h, pH 7.4 | solubility | 91 µM (≈ 109 µg/mL)
CC(c1cncnc1)n1c(=S)[nH]c2ccc(Cl)cc2c1=O (centres unmarked) |  | Caco-2 | 10 µM, 90 min, pH 7.4 | Papp B→A | 38.4 ×10⁻⁶ cm/s
Cl.Cn1c(=O)n(CCCCN2CCC3(CC2)OCc2ccccc23)c2ccccc21 |  | male Sprague-Dawley rat, brain | intravenous, 10 mg/kg | tissue/plasma ratio | 0.48
C/C=C1/CN2CC[C@]34C(=C(C(=O)OC)[C@H]1C[C@H]23)Nc1ccccc14 |  | Caco-2 | 10 µM, 2 h, pH 7.4 | Papp A→B | 38.1 ×10⁻⁶ cm/s
CC[C@H](C)[C@H]1C(=O)N[C@H]([C@H](C)O)C(=O)NCC(=O)N[C@@H](CC(C)C)C(=O)N2CCC[C@H]2C(=O)N[C@@H](Cc2ccc(O)cc2)C(=O)N[C@H](CC(C)C)C(=O)N2CCC[C@@H]2C(=O)NCC(=O)N[C@@H](Cc2ccc(O)cc2)C(=O)N1C |  | aqueous buffer | 18 h, pH 7.4 | solubility | 933 µM (≈ 1020 µg/mL)
O=c1c2cc(Cl)c(CO)cc2[nH]c(=S)n1Cc1cncnc1 |  | Caco-2 | 10 µM, 90 min, pH 7.4 | Papp A→B | 14 ×10⁻⁶ cm/s
C/C=C1/CN2CC[C@@]34c5cc(O)ccc5N(C)[C@]35OC[C@@]4(C(=O)OC)[C@H]1C[C@H]25 |  | Caco-2 | 10 µM, 2 h, pH 7.4 | Papp B→A | 30.9 ×10⁻⁶ cm/s
